The source made the active and inactive calls. The calls are words filed in the database; no cut-off is given here.
Experiments:
[1] = test system: MC3T3-E1; assay: Downregulation of RANKL protein expression in mouse MC3T3-E1 cells up to 4 uM after 48 hrs in presence of ascorbic acid and beta-glycerophosphate by Western blot analysis; assay type: functional, cell-based
Outline: (§1)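 MC3T3-E1 cells given 400 μM ascorbic acid plus 5 mM β-glycerophosphate, exposed to test compound or not for 48 h. Lysed in boiling SDS sample buffer, protein measured by BCA. 40−50 μg of lysate run on 8% or 10% SDS-PAGE and transferred to PVDF. Blocked in 5% milk, probed with primary antibodies for 3 h at room temperature or overnight at 4 °C, detected by ECL.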

[2] = test system: MC3T3-E1; assay: Increase in ALP mRNA expression in 2 days differentiated mouse MC3T3-E1 cells up to 4 uM after 48 hrs in presence of ascorbic acid and beta-glycerophosphate by real-time PCR analysis; assay type: functional, cell-based
Outline: (§2)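 MC3T3-E1 cells stimulated with 400 μM ascorbic acid and 5 mM β-glycerophosphate, with or without compound, 48 h. TRIzol RNA, real-time RT-PCR: 40 cycles of 95 °C 20 s, 56 °C 20 s, 72 °C 30 s. Ct of each transcript […] β-actin Ct, expressed relative to control samples.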

[3] = species: Mus musculus; assay: Activation of Wnt signaling pathway in mouse MC3T3-E1 cells assessed as increase in Smad protein expression up to 4 uM after 48 hrs in presence of ascorbic acid and beta-glycerophosphate by Western blot analysis; assay type: cell-based; outline: as §1
[4] = species: Mus musculus; assay: Activation of Wnt signaling pathway in mouse MC3T3-E1 cells assessed as increase in Runx2 protein expression up to 4 uM after 48 hrs in presence of ascorbic acid and beta-glycerophosphate by Western blot analysis; assay type: cell-based; outline: as §1
[5] = test system: MC3T3-E1; assay: Downregulation of DKK1 protein expression in mouse MC3T3-E1 cells up to 4 uM after 48 hrs in presence of ascorbic acid and beta-glycerophosphate by Western blot analysis; assay type: functional, cell-based; outline: as §1
[6] = species: Mus musculus; assay: Activation of Wnt signaling pathway in mouse MC3T3-E1 cells assessed as upregulation of cyclin D1 protein expression after 48 hrs in presence of ascorbic acid and beta-glycerophosphate by Western blot analysis; assay type: cell-based
Outline: (§3)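 MC3T3-E1 cells with 400 μM ascorbic acid and 5 mM β-glycerophosphate, with or without compound, for 48 h. Whole-cell lysates (40−50 μg, BCA) separated by SDS-PAGE, blotted to PVDF. c-Myc and cyclin D1 probed with primary antibodies, then secondary antibody for 90 min, read by chemiluminescence.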

[7] = species: Mus musculus; assay: Activation of Wnt signaling pathway in mouse MC3T3-E1 cells assessed as upregulation of C-Myc protein expression after 48 hrs in presence of ascorbic acid and beta-glycerophosphate by Western blot analysis; assay type: cell-based; outline: as §3
[8] = test system: Osteoclast; assay: Inhibition of RANKL/M-CSF-induced osteoclast differentiation in mouse bone marrow-derived osteoclasts assessed as reduction in formation of TRAP-positive cells after 5 days; assay type: functional, cell-based
Outline: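 Bone marrow cells from 4-week-old mice were primed 24 h with 30 ng/mL M-CSF, then cultured with 100 ng/mL RANKL plus 30 ng/mL M-CSF. Compound was present or absent and medium was renewed every 2 days. On day 5 cells were fixed in 4% paraformaldehyde and TRAP-stained 1 h at 37 °C. Multinucleated TRAP-positive cells with ≥3 nuclei were counted as osteoclasts.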

[9] = test system: Osteoclast; assay: Inhibition of RANKL/M-CSF-induced osteoclast differentiation in mouse bone marrow-derived osteoclasts assessed as downregulation of TRAP protein expression up to 4 uM after 48 hrs by Western blot analysis; assay type: functional, cell-based
Outline: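 Mouse bone marrow cells were taken from 4-week-old mice and primed 24 h in 30 ng/mL M-CSF. They were then given 100 ng/mL RANKL plus 30 ng/mL M-CSF, with or without compound, for 48 h. Lysates were made in boiling SDS buffer and quantified by BCA. 40–50 μg was run on SDS-PAGE and immunoblotted on PVDF with β-actin reference and ECL read-out.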

[10] = test system: Mus musculus; assay: Anti-osteoporotic activity in po dosed OVX-induced bone loss ICR mouse model assessed as decrease in trabecular bone destruction in femur administered for 12 weeks by microcomputed tomography; assay type: functional, organism-based
[11] = test system: Mus musculus; assay: Anti-osteoporotic activity in ovariectomized ICR mouse assessed as increase in trabecular number in femur at 2 to 10 mg/kg, po after 12 weeks by microcomputed tomography; assay type: functional, organism-based
[12] = test system: Mus musculus; assay: Anti-osteoporotic activity in ovariectomized ICR mouse assessed as suppression of changes in structure model index levels in femur at 2 to 10 mg/kg, po after 12 weeks by microcomputed tomography; assay type: functional, organism-based
[13] = test system: Mus musculus; assay: Effect on calcium level in serum of OVX-induced bone loss ICR mouse model at 2 mg/kg, po for 12 weeks by ELISA (reference value: 9.3 +/- 0.3 mg/dl); assay type: functional
[14] = test system: Mus musculus; assay: Effect on calcium level in serum of OVX-induced bone loss ICR mouse model at 10 mg/kg, po for 12 weeks by ELISA (reference value: 9.3 +/- 0.3 mg/dl); assay type: functional
[15] = test system: Mus musculus; assay: Effect on […] level in serum of OVX-induced bone loss ICR mouse model at 10 mg/kg, po for 12 weeks by ELISA (reference value: 8.2 +/- 0.4 mg/dl); assay type: functional
[16] = test system: Mus musculus; assay: Effect on alkaline phosphatase activity in serum of OVX-induced bone loss ICR mouse model at 5 mg/kg, po for 12 weeks using p-NPP as substrate (reference value: 84.9 +/- 4.2 U/L); assay type: functional
[17] = test system: Mus musculus; assay: Effect on alkaline phosphatase activity in serum of OVX-induced bone loss ICR mouse model at 10 mg/kg, po for 12 weeks using p-NPP as substrate (reference value: 84.9 +/- 4.2 U/L); assay type: functional
[18] = test system: Mus musculus; assay: Effect on TRAP activity in serum of OVX-induced bone loss ICR mouse model at 2 mg/kg, po for 12 weeks (reference value: 19.8 +/- 1.0 U/L); assay type: functional
[19] = test system: Mus musculus; assay: Effect on TRAP activity in serum of OVX-induced bone loss ICR mouse model at 10 mg/kg, po for 12 weeks (reference value: 19.8 +/- 1.0 U/L); assay type: functional
[20] = test system: Mus musculus; assay: Effect on osteocalcin level in serum of OVX-induced bone loss ICR mouse model at 5 mg/kg, po for 12 weeks by ELISA (reference value: 176.9 +/- 4.7 ng/ml); assay type: functional
[21] = test system: Mus musculus; assay: Effect on C-terminal telopeptide level in serum of OVX-induced bone loss ICR mouse model at 2 mg/kg, po for 12 weeks by ELISA (reference value: 95.7 +/- 3.8 ng/ml); assay type: functional
[22] = test system: Mus musculus; assay: Effect on C-terminal telopeptide level in serum of OVX-induced bone loss ICR mouse model at 10 mg/kg, po for 12 weeks by ELISA (reference value: 95.7 +/- 3.8 ng/ml); assay type: functional
[23] = test system: MC3T3-E1; assay: Increase in OPG to RANKL mRNA expression ratio in mouse MC3T3-E1 cells up to 4 uM after 48 hrs in presence of ascorbic acid and beta-glycerophosphate by real-time PCR analysis; assay type: functional, cell-based; outline: as §2
[24] = test system: MC3T3-E1; assay: Induction of OCN mRNA expression in mouse MC3T3-E1 cells up to 4 uM after 48 hrs in presence of ascorbic acid and beta-glycerophosphate by real-time PCR analysis

C[C@]1(OC(=O)/C=C/c2ccccc2)C[C@@H](O)[C@]2(O)C=CO[C@@H](O[C@@H]3O[C@H](CO)[C@@H](O)[C@H](O)[C@H]3O)[C@@H]21 [HARPAGOSIDE]
Activity [1]: Active
Activity [2]: Dose-dependent effect
Activity [3]: Active
Activity [4]: Active
Activity [5]: Active
Activity [6]: Dose-dependent effect
Activity [7]: Dose-dependent effect
inhibition [8]: Active
inhibition [9]: Active
Activity [10]: Dose-dependent effect
Activity [11]: Active
Activity [12]: Active
Activity [13]: 9.3 mg/dL
Activity [14]: 10.3 mg/dL
Activity [15]: 8.2 mg/dL
Activity [16]: 82.6 U/L
Activity [17]: 78.8 U/L
Activity [18]: 10.4 U/L
Activity [19]: 7.7 U/L
Activity [20]: 162.7 ng/mL
Activity [21]: 88.5 ng/mL
Activity [22]: 80.7 ng/mL
Activity [23]: Active
Activity [24]: Active

From ChEMBL document CHEMBL4052590, “Anti-Osteoporotic Activity of Harpagoside by Upregulation of the BMP2 and Wnt Signaling Pathways in Osteoblasts and Suppression of Differentiation in Osteoclasts” (J Nat Prod, 2017)
